GSK3 alpha inh – blockers of GSK3A enzyme activity – biochemical, luminescence, cell-free homogeneous, HTS, primary screen; Glycogen synthase kinase-3 alpha (Homo sapiens), P49840; 320,000 tested, 0.1% active; inhibition, % at 10 µM; AID 2650, 2010; GSK-3 alpha kinase, ADP-Glo luminescence, 60 min;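 active = more than half of replicates show inhibition above 20%; inconclusive = some but at most half of replicates above 20% inhibition; inactive = no replicate shows inhibition above 20%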;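 note: GST-tagged GSK-3 alpha with peptide substrate and 25 µM ATP; 0% = DMSO neutral wells and 100% = GW8510 positive control wells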
Target sequence (P49840 whole entry, looked up): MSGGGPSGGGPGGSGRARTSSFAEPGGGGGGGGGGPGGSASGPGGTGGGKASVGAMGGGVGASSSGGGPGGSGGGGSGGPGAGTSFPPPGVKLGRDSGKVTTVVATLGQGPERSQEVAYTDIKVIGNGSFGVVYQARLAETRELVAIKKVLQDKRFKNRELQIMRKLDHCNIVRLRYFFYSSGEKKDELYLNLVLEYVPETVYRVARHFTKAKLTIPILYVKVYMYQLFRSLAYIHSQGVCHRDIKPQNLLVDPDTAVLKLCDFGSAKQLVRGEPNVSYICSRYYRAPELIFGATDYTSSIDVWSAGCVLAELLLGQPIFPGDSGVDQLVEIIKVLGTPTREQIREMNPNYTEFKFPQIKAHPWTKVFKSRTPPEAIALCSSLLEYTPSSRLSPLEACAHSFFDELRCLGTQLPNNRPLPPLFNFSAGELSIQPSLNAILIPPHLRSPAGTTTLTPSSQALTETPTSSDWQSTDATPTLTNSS
GSK3B inh – human GSK3beta kinase inhibitors, primary screen, biochemical, cell-free homogeneous, HTS. Glycogen synthase kinase-3 beta (Homo sapiens), P49841. GST-GSK3beta kinase, ADP-Glo luminescence, 60 min; active compounds read low. activity score (negative = inhibition), % at 10 µM. 300,000 tested, 0.038% active;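 active = more than half of replicate wells score below -50%, meaning over 50% inhibition versus plate controls; inconclusive = some replicates but at most half score below -50%; inactive = no replicate scores below -50%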;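 note: 0% = median DMSO wells and -100% = median GW8510 positive control wells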
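Assay system: GST-tagged human GSK3beta kinase, cell-free; Input: 1.6 ng GSK3beta; Medium: Tris/MgCl2 kinase buffer; Timing: 60 min enzyme reaction, room temperature; Signal: ADP-Glo luminescence quantifying ADP generated by kinase; Evaluation: score relative to plate controls; Benchmarks: DMSO neutral wells and GW8510 at 20 µM as positive.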
AI-2 QS mod – Vibrio harveyi AI-2 quorum sensing modulators, primary screen, JMH597 strain, luminescence/OD600 ratio | Vibrio harveyi JMH597 AI-2 luminescence/OD600 ratio, 9 h; active compounds read low; strain lacks LuxN and CqsS sensors; 0 = neutral-control median | activity change, % at 7.5 µM | 300,000 tested, 0.4% active | AID 2094, 2009; in the data active = activity change below about -75%, passing the limit was not always enough; inconclusive = no clear call, values can overlap the other calls;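 note: luminescence divided by OD600 gain over 9 h not by final OD600 alone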
STK33 inh – inhibitors of purified STK33 kinase, primary screen, biochemical, ADP-Glo luminescence, homogeneous, cell-free | Serine/threonine-protein kinase 33 (Homo sapiens), Q9BYT3 | MBP phosphorylation | inhibition, % at 10 µM | 320,000 tested, 0.073% active;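 active = inhibition at or above 25%, using the most active replicate where run in duplicate; inactive = inhibition below 25%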
Dyrk1A ADPGlo – rat Dyrk1A kinase inhibitors, primary screen, biochemical, single point, plate reader. ADP-Glo luminescence, NFATc1 peptide. Dual specificity tyrosine-phosphorylation-regulated kinase 1A (Rattus norvegicus), Q63470. inhibition, % at 12.5 µM. 310,000 tested, 0.43% active; in the data active = inhibition above about 50%;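 note: plate controls were vehicle with enzyme for no effect and no enzyme for full effect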
Rce1 inhib – yeast Rce1p protease inhibitors, primary screen, biochemical, fluorescence, cell-free homogeneous; CAAX prenyl protease 2 (Saccharomyces cerevisiae (strain ATCC 204508 / S288c)), Q03530; yeast membranes, quenched prenylated peptide cleavage fluorescence; calls only; 290,000 tested, 0.27% active; AID 2563, 2010;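 active = fall in fluorescence gain of 50% or more versus controls, with final raw signal at or below 3038400; inconclusive = same 50% fall but final raw signal above 3038400; inactive = fall in fluorescence gain under 50%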;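 note: plate controls were neutral control wells for no effect and wells lacking membranes for full effect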
* = called active by the depositor; i = inactive; ? = inconclusive; / = no result given; + = active, no number. An excerpt weighted towards active compounds, which were near 0.99% of everything screened.

SMILES	GSK3 alpha inh	GSK3B inh	AI-2 QS mod	STK33 inh	Dyrk1A ADPGlo	Rce1 inhib
O=C(Nc1ccc2ccccc2c1)c1ccccc1F	-6	-2	15	1	15	i
CCOC(=O)N1CCN(S(=O)(=O)c2ccc(OC)c(C(=O)N3CCCCC3)c2)CC1	0	-2	2	1	0	i
Cc1ccc(C(=O)N/C(=C/c2ccco2)C(=O)Nc2cccc(C(=O)O)c2)cc1	2	4	9	0	/	+
CCOC(=O)c1nc2cc3n(c(C)c-2c1C)C(C)C(CC)=C3C (stereo not drawn)	4	-4	12	-2	-2	+
O=C1C(C=NCc2cccnc2)=C(O)c2ccccc21	/	-2	11	/	5	i
Cc1noc(C)c1C(=O)N(C)CC(=O)Nc1ccc(F)c(F)c1F	-1	-1	11	-1	/	i
Cc1ccc(N(CC(=O)NC2CCCCC2)C(=O)CNC(=O)c2ccco2)cc1C	0	-1	4	-2	-6	i
CCC(=O)N1CCN(c2ccc(NC(=O)c3cc4ccccc4o3)cc2Cl)CC1	0	3	26	1	9	+
Cn1ccsc1=NC(=O)c1ccc([N+](=O)[O-])o1	-3	1	-86*	-2	16	i
Clc1ccc(OCc2nc(-c3ccncc3)no2)c(Cl)c1	0	-3	10	-1	7	i
CCOC(=O)c1sc2nc(C3CC3)cc(-c3ccc(OC)cc3)c2c1N	0	1	20	-4	1	+
Cc1nc(SCC(=O)NCC2CCCO2)c2c3c(sc2n1)CCCC3 (stereo not drawn)	-4	/	/	0	8	/
CC1(C)CC(=O)C2=C(C1)NC1=C(C(=O)c3ccccc31)C2c1ccc(O)cc1 (stereo not drawn)	3	-25	19	0	-7	i
CC(C)NCC(O)COCCOc1ccc(Br)cc1 (stereo not drawn)	0	-2	25	-1	0	+
COC(=S)Nc1cccc(C(F)(F)F)c1	-1	1	13	-2	/	i
O=C(CCl)NN1C(=O)NC2(CCCCC2)C1=O	-2	-1	0	1	4	i
N=c1c(C(=O)NCc2ccc(F)cc2)cc2c(=O)n3ccccc3nc2n1Cc1cccnc1	1	3	19	0	2	+
COc1cccc(-n2nnnc2S(C)(=O)=O)c1	-1	2	-87*	5	7	i
CSc1nc(SCC(=O)NCC2CCCO2)c2c3c(sc2n1)CN(C)CC3 (stereo not drawn)	57*	-29	6	2	/	i
CC(C)NC(=O)CCc1nnc(Cc2cccc(C(F)(F)F)c2)o1	0	4	22	-1	1	i
COC(=O)c1sc2nc(-c3ccco3)ccc2c1N	3	4	17	2	2	i
O=S(=O)(NCCSc1ccc(Cl)cc1)c1ccc(F)cc1	-2	1	-56	0	0	i
CN(C)S(=O)(=O)n1cc(/C=C(\NC(=O)c2ccccc2F)C(=O)N2CCOCC2)c2ccccc21	-3	1	13	-2	-2	i
COc1cccc(NC(=O)CCC(=O)Nc2cccc(OC)c2)c1	0	3	25	-1	-4	i
COc1cccc2sc(Nc3nnc(-c4cccs4)o3)nc12	2	4	-165*	2	-6	i
SMILES	GSK3 alpha inh	GSK3B inh	AI-2 QS mod	STK33 inh	Dyrk1A ADPGlo	Rce1 inhib
CCOC(=O)c1sc2nc(C3CC3)cc(-c3ccc(F)cc3)c2c1N	/	2	30	-1	-3	+
COc1cccc(-c2cc(C(F)(F)F)n3ncc(S(=O)(=O)c4ccccc4)c3n2)c1	-4	-1	17	-1	3	+
O=C(COc1ncnc2ccccc12)Nc1ccc(S(=O)(=O)N2CCOCC2)cc1	-1	0	-92*	0	0	i
COc1ccc(CC(=O)OCC(=O)Nc2cccc(Cl)c2)cc1	/	-3	-71	/	/	i
O=C1CSC(c2cn(-c3ccccc3)nc2-c2cc3ccccc3oc2=O)N1Cc1ccco1 (stereo not drawn)	2	-1	33	-1	-4	+
COc1cccc(CCNC(=O)CCCC(=O)c2ccccc2)c1	0	-2	12	-2	-4	i
Cc1ccc(C(=O)O/N=C(\N)c2ccccn2)c(Cl)c1	34	-31	29	29*	27	i
O=C(NC(=S)NNC(=O)c1cnccn1)c1ccc(F)cc1	0	-1	-89*	-1	-2	i
O=S(=O)(Nc1ccc(N2CCCCC2)cc1)c1cccs1	0	1	51	-1	6	i
Cc1ccc(S(=O)(=O)N2CCN(C(=O)CCC(=O)Nc3ccc(Br)c(C)c3)CC2)cc1	/	/	/	/	3	/
CCN1CCN(c2c(C=O)c(Cl)nc3ccc(OC)cc23)CC1	82*	-55*	19	3	15	i
CC(=O)/C=C/n1c(=S)oc2ccccc21	-2	0	-96*	-1	/	i
c1ccc2c(c1)CCN(c1ncnc3nc[nH]c13)C2	21	2	11	2	-3	i
COc1ccccc1-c1coc2c(CN3CCOCC3)c(O)ccc2c1=O	-1	-6	7	2	2	+
[O-][n+]1cccc2c(Br)cc(Br)c(O)c21	/	-4	-197*	0	2	/
COc1ccc(S(=O)(=O)N2CCC(C(=O)NC(c3nc4ccccc4[nH]3)C(C)C)CC2)cc1 (stereo not drawn)	-3	/	/	-1	/	/
O=C(Nc1ccc(N2CCN(C(=O)c3ccco3)CC2)c(Cl)c1)c1cc2ccccc2o1	-1	5	23	0	4	i
O=C(/C=C/c1ccccc1)NNC(=O)c1cccc(Cl)c1	/	-4	-4	0	-2	i
OCCCNc1ncnc2sc(-c3ccccc3)cc12	8	1	19	8	26	+
C/C(CCc1ccc2c(c1)OCO2)=N\NC(=O)c1ccccc1	6	7	11	0	-3	i
COc1ccc(C(=O)c2sc(NC(C)C)nc2N)cc1OC	91*	/	/	-1	2	/

Screening results (PubChem BioAssay)
